Data as given in ChEMBL document CHEMBL1122121, “Synthesis and biological activity of 5'-substituted 5-fluoropyrimidine nucleosides” (J Med Chem, 1982).

Assays:
Mus musculus [1] = test: Percent increase in life span(ILS) was measured in mice at a dose of 150 mg/kg; type: functional
How it was run: (§1)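 Female DBA/2 mice (18–22 g), groups of five, implanted ip on day 0 with 10^5 L1210 leukemia cells. Compound dissolved in PBS and given ip daily on days 1–5 (q.d. 1–5). Controls received PBS. Mice were weighed on days 1 and 7. Read-outs were mean mortality and percent increase in life span.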

L1210 [2] = test: Antitumor activity against L1210 leukemia cells in mice at a dose of 250 mg/kg (ip) expressed as change in the body weight after 7 days; type: functional, Mus musculus
How it was run: (§2)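 Female DBA/2 mice (18–22 g), groups of five, implanted ip with 10^5 L1210 cells on day 0. Compound in PBS given ip (0.2 mL) once daily days 1–5. Controls got PBS. Mice weighed on days 1 and 7. Weight change expressed as percentage of initial weight.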

Mus musculus [3] = test: Mortality rate was measured at a dose of 150 mg/kg; type: functional; how it was run: as §1
Mus musculus [4] = test: Mortality rate was measured at a dose of 250 mg/kg; type: functional; how it was run: as §1
Mus musculus [5] = test: Percent increase in life span(ILS) was measured in mice at a dose of 100 mg/kg; type: functional; how it was run: as §1
Mus musculus [6] = test: Mortality rate was measured at a dose of 100 mg/kg; type: functional; how it was run: as §1
Mus musculus [7] = test: Percent increase in life span(ILS) was measured in mice at a dose of 250 mg/kg; type: functional; how it was run: as §1
L1210 [8] = test: Antitumor activity against L1210 leukemia cells in mice at a dose of 100 mg/kg (ip) expressed as change in the body weight after 7 days; type: functional, Mus musculus; how it was run: as §2
L1210 [9] = test: Antitumor activity against L1210 leukemia cells in mice at a dose of 150 mg/kg (ip) expressed as change in the body weight after 7 days; type: functional, Mus musculus; how it was run: as §2
L1210 [10] = test: Concentration required for the 50% inhibition of growth of L1210 mouse leukemia cells in culture; type: functional, cell-based
How it was run: (§3)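 10^5 mycoplasma-free L1210 or CCRF-CEM cells grown 48 h in RPMI 1640 with 10% fetal calf serum containing compound, then counted. Value is concentration giving 50% growth inhibition. Compounds were purified by preparative TLC until no FUrd was detectable by HPLC. Highest concentration noted was 10^-4 M.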

CCRF-CEM [11] = test: Concentration required for the 50% inhibition of growth of CCRF-CEM human leukemia cells in culture; type: functional, cell-based; how it was run: as §3
CCRF-CEM [12] = test: Concentration required for the 50% inhibition of growth of CCRF-CEM human leukemia cells in culture; No growth inhibition was observed at a concentration of 10^-4 M; type: functional, cell-based; how it was run: as §3
L1210 [13] = test: Concentration required for the 50% inhibition of growth of L1210 mouse leukemia cells in culture; No growth inhibition was observed at a concentration of 10^-4 M; type: functional, cell-based; how it was run: as §3

Row | SMILES | ILS at 150 mg/kg (Mus musculus [1]) [%] | Change of body weight (L1210 [2]) [%] | Mean day of death (Mus musculus [3]) [days] | Mean day of death (Mus musculus [4]) [days] | ILS at 100 mg/kg (Mus musculus [5]) [%] | Mean survival time (Mus musculus [6]) [days] | ILS at 250 mg/kg (Mus musculus [7]) [%] | Change of body weight (L1210 [8]) [%] | Change of body weight (L1210 [9]) [%] | IC50 (L1210 [10]) [µM] | IC50 (CCRF-CEM [11]) [µM] | IC50 (CCRF-CEM [12]) | IC50 (L1210 [13])
1 | O=c1[nH]c(=O)n(C2O[C@H](CCl)[C@@H](O)[C@H]2O)cc1F (some centres not stated) | 51 | -4.6 | 16 | 17.4 | 47 | 15.6 | 64 | -0.8 | -3.5 | 3.4 |  |  | 
2 | O=c1[nH]cc(F)c(=O)[nH]1 [FLUOROURACIL] |  |  |  |  |  |  |  |  |  | 0.5 | 5 |  | 
3 | O=c1[nH]c(=O)n([C@@H]2O[C@H](CO)[C@@H](O)[C@H]2O)cc1F [5-FLUOROURIDINE] |  |  |  |  |  |  |  |  |  | 0.005 | 0.05 |  | 
4 | O=c1[nH]c(=O)n(C2O[C@H](CBr)[C@@H](O)[C@H]2O)cc1F (some centres not stated) | 41 | -1.8 | 15 | 14.2 | 34 | 14.2 | 34 | 1.7 |  | 0.8 | 3.1 |  | 
5 | [N-]=[N+]=NC[C@H]1OC(n2cc(F)c(=O)[nH]c2=O)[C@H](O)[C@@H]1O (some centres not stated) |  |  |  |  |  |  |  |  |  | 170 | 350 |  | 
6 | Cc1ccc(S(=O)(=O)OC[C@H]2OC(n3cc(F)c(=O)[nH]c3=O)[C@H](O)[C@@H]2O)cc1 (some centres not stated) |  |  |  |  |  |  |  |  |  | 0.46 | 1.8 |  | 
7 | O=c1[nH]c(=O)n(C2O[C@H](CO[N+](=O)[O-])[C@@H](O)[C@H]2O)cc1F (some centres not stated) |  |  |  |  |  |  |  |  |  |  |  | No inhibition | No inhibition
8 | O=c1[nH]c(=O)n(C2O[C@H](CI)[C@@H](O)[C@H]2O)cc1F (some centres not stated) |  |  |  |  |  |  |  | 0 |  | 5 | 27 |  | 
9 | O=c1[nH]c(=O)n(C2O[C@H](CF)[C@@H](O)[C@H]2O)cc1F (some centres not stated) | 30 | 2.3 | 13.8 | 16.8 | 32 | 14 | 58 | -5.6 | 0.9 | 29 | 140 |  | 
10 | NC[C@H]1OC(n2cc(F)c(=O)[nH]c2=O)[C@H](O)[C@@H]1O (some centres not stated) | 19 | -0.9 | 12.8 | 13.6 | 17 | 12.4 | 28 | 1.8 | -5.5 | 8.7 | 49 |  | 
11 | CS(=O)(=O)OC[C@H]1OC(n2cc(F)c(=O)[nH]c2=O)[C@H](O)[C@@H]1O (some centres not stated) | 40 | -1.7 | 14.8 | 16.8 | 26 | 13.4 | 58 | 0 | 1.3 | 0.32 | 0.66 |  | 
12 | C[C@H]1O[C@@H](n2cc(F)c(=O)[nH]c2=O)[C@H](O)[C@@H]1O [DOXIFLURIDINE] | 13 | 0 | 12 | 12.8 | 8 | 11.4 | 20 | 5.7 | 4.8 | 3.6 | 22 |  | 
